We go through 16 compounds from ChEMBL document CHEMBL1144816, “Potential anticancer activity of naturally occurring and semisynthetic derivatives of aculeatins A and B from Amomum aculeatum” (2008).

Active and inactive are the calls of the source. No cut-off for these calls is given here.

In assay [1] the test system is LNCaP. Nature of the assay: Cytotoxicity against human LNCaP cells. It is filed as functional. The settings on record: read-out: ED50 (the source's name).
Assay [2] relates to MCF7. In words: Cytotoxicity against human MCF7 cells. Type of assay: functional. The settings on record: read-out: ED50 (the source's name).
Assay [3] concerns Lu1. In words: Cytotoxicity against human Lu1 cells. Type of assay: functional. The settings on record: read-out: ED50 (the source's name).
A short description of assay [4]: Antitumor activity against human A2780S cells xenografted in mouse at 3 mg/kg relative to control. Type of assay: functional, A2780. The essentials:
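Mice bearing human A2780S ovarian carcinoma xenografts; dosed at 3 mg/kg/injection; activity read out as log cell kill versus control; run per a previously published protocol.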
(Xenograft models place foreign cells or tissue in a host animal.)

Assay [5] has as its system Lu1. Nature of the assay: Inhibition of human Lu1 cells propagated in hollow fibers via intraperitoneal site of immunodeficient mouse at 6.25 to 50 mg/kg after 3 to 6 days. It is filed as functional, organism-based. The essentials:
(§1)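 Lu1, LNCaP or MCF-7 cells in hollow fibers implanted subcutaneously or intraperitoneally in immunodeficient mice. Dosing was once daily by intraperitoneal injection at 6.25, 12.5, 25 or 50 mg/kg on days 3–6 after implantation. Growth inhibition was measured against vehicle-treated animals.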

For assay [6], the system named is MCF7. Nature of the assay: Inhibition of human MCF7 cells propagated in hollow fibers via subcutaneous site of immunodeficient mouse at 6.25 to 50 mg/kg after 3 to 6 days. It is filed as functional, organism-based. The essentials: as §1
The test system of assay [7] is LNCaP. In words: Inhibition of human LNCaP cells propagated in hollow fibers via intraperitoneal site of immunodeficient mouse at 6.25 to 50 mg/kg after 3 to 6 days. Type of assay: functional, organism-based. The essentials: as §1
The subject of assay [8] is Lu1. In words: Inhibition of human Lu1 cells propagated in hollow fibers via subcutaneous site of immunodeficient mouse at 6.25 to 50 mg/kg after 3 to 6 days. It is filed as functional, organism-based. The essentials:
as §1

Assay [9] has as its system LNCaP. In words: Inhibition of human LNCaP cells propagated in hollow fibers via subcutaneous site of immunodeficient mouse at 6.25 to 50 mg/kg after 3 to 6 days. Type of assay: functional, organism-based. The essentials:
as §1

Assay [10] deals with MCF7. In words: Inhibition of human MCF7 cells propagated in hollow fibers via intraperitoneal site of immunodeficient mouse at 6.25 to 50 mg/kg after 3 to 6 days. It is filed as functional. The settings on record: dose mg/kg 6.25-50. The essentials: as §1
The test system of the next assay is P388. In words: Antitumor activity against mouse P388 lymphocytic leukemia model at 15 mg/kg, ip relative to control. Type of assay: functional. Conditions: route intraperitoneal. The essentials: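 Murine P388 lymphocytic leukemia in vivo. Compound given by intraperitoneal injection at 15 mg/kg/injection. Activity expressed as T/C (%) relative to control.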

`CCCCCCCCCCCCC[C@@H]1C[C@@H](OC(=O)c2c(Br)c(Br)c(Br)c(Br)c2C(=O)O)C[C@]2(CCC3(C=CC(=O)C=C3)O2)O1`: the EC50 in the assay on LNCaP [1] (Homo sapiens, LNCaP) was 5100 nM; in the assay on MCF7 [2] (Homo sapiens, MCF7), 4700 nM; with Lu1 [3] (Homo sapiens, Lu1), 10300 nM.

As for `CCCCCCCCCCCCC[C@@H]1C[C@@H](OC(=O)c2cc(F)c(Cl)nc2Cl)C[C@]2(CCC3(C=CC(=O)C=C3)O2)O1`, the EC50 in the assay on LNCaP [1] (Homo sapiens, LNCaP) was 17900 nM; with MCF7 [2] (Homo sapiens, MCF7), 14600 nM; in the assay on Lu1 [3] (Homo sapiens, Lu1) it was 22200 nM.

Take `CCCCCCCCCCCCC[C@@H]1C[C@@H](O)C[C@@]2(CC[C@]3(C=CC(=O)C[C@@H]3O)O2)O1` (relative stereo) [ACULEATOL E]: the EC50 in the assay on LNCaP [1] (Homo sapiens, LNCaP) worked out at 4400 nM; in the assay with MCF7 [2] (Homo sapiens, MCF7), 3900 nM; with Lu1 [3] (Homo sapiens, Lu1) it was 1800 nM.

For `CCCCCCCCCCCCC[C@@H]1C[C@@H](OC(=O)c2ccc(Br)cc2)C[C@]2(CCC3(C=CC(=O)C=C3)O2)O1`, the EC50 was 800 nM in the assay on LNCaP [1] (Homo sapiens, LNCaP); 700 nM in the assay on MCF7 [2] (Homo sapiens, MCF7); 1300 nM with Lu1 [3] (Homo sapiens, Lu1).

On to `CCCCCCCCCCCCC[C@@H]1C[C@@H](O)C[C@@]2(CCC3(C=CC(=O)C=C3)O2)O1` [ACULEATINS B], for which the EC50 with LNCaP [1] (Homo sapiens, LNCaP) is 1200 nM; in the assay on MCF7 [2] (Homo sapiens, MCF7), 1900 nM; with Lu1 [3] (Homo sapiens, Lu1) it was 3100 nM.

As for `CCCCCCCCCCCCC[C@@H]1C[C@@H](OC(C)=O)C[C@@]2(CCC3(C=CC(=O)C=C3)O2)O1`, the EC50 in the assay with LNCaP [1] (Homo sapiens, LNCaP) was 2200 nM; in the assay with MCF7 [2] (Homo sapiens, MCF7), 3500 nM; in the assay on Lu1 [3] (Homo sapiens, Lu1) it was 5700 nM.

Turning to `CCCCCCCCCCCCC[C@@H]1C[C@@H](OC(=O)[C@@]23CC[C@@](C)(C(=O)O2)C3(C)C)C[C@]2(CCC3(C=CC(=O)C=C3)O2)O1`, the EC50 in the assay with LNCaP [1] (Homo sapiens, LNCaP) stood at 3000 nM; in the assay with MCF7 [2] (Homo sapiens, MCF7), 3200 nM; in the assay on Lu1 [3] (Homo sapiens, Lu1), 4000 nM.

For the compound `CCCCCCCCCCCCCCC[C@@H](O)CC1(OC)CCC2(C=CC(=O)C=C2)O1` (stereo in doubt; 7), the EC50 with LNCaP [1] (Homo sapiens, LNCaP) was determined as 900 nM; with MCF7 [2] (Homo sapiens, MCF7) it was 700 nM; in the assay on Lu1 [3] (Homo sapiens, Lu1), 500 nM.

Consider `CCCCCCCCCCC[C@@H]1C[C@H](O)C[C@@]2(CCC3(C=CC(=O)C=C3)O2)O1` (relative stereo) [ACULEATIN E], for which the EC50 was 1800 nM in the assay with LNCaP [1] (Homo sapiens, LNCaP); 500 nM in the assay on MCF7 [2] (Homo sapiens, MCF7); 1800 nM in the assay with Lu1 [3] (Homo sapiens, Lu1).

For the compound `CCCCCCCCCCCCC[C@@H]1C[C@@H](OC(=O)c2c(Cl)c(Cl)c(Cl)c(Cl)c2C(=O)O)C[C@]2(CCC3(C=CC(=O)C=C3)O2)O1`, the EC50 came to 5800 nM with LNCaP [1] (Homo sapiens, LNCaP); 4800 nM in the assay on MCF7 [2] (Homo sapiens, MCF7); 12800 nM with Lu1 [3] (Homo sapiens, Lu1).

On to `CCCCCCCCCCCCC[C@@H]1C[C@@H](OC(=O)COCC(=O)O)C[C@]2(CCC3(C=CC(=O)C=C3)O2)O1`, for which the EC50 was 1900 nM in the assay on LNCaP [1] (Homo sapiens, LNCaP); 1300 nM in the assay with MCF7 [2] (Homo sapiens, MCF7); 3400 nM with Lu1 [3] (Homo sapiens, Lu1).

Regarding `CCCCCCCCCCCCC[C@@H]1C[C@@H](OC(C)=O)C[C@]2(CCC3(C=CC(=O)C=C3)O2)O1`, the EC50 was 1100 nM with LNCaP [1] (Homo sapiens, LNCaP); 1500 nM in the assay on MCF7 [2] (Homo sapiens, MCF7); 2600 nM in the assay on Lu1 [3] (Homo sapiens, Lu1).

One may read the Inhibition as the drop in the measured response relative to a control, in per cent. A low value points to little suppression. As usually defined, the T/C is the result in the treated group divided by that in the control group, in per cent. In [4], `CCCCCCCCCCCCC[C@@H]1C[C@@H](O)C[C@]2(CCC3(C=CC(=O)C=C3)O2)O1` [ACULEATIN A] gave an LCK of 0.4. For the same compound, the result in the assay with Lu1 [5], in the assay on MCF7 [6], with LNCaP [7], in the assay with Lu1 [8] and with LNCaP [9] was inactive. Further, the EC50 was found to be 500 nM in the assay on LNCaP [1] (Homo sapiens, LNCaP); 200 nM in the assay on MCF7 [2] (Homo sapiens, MCF7); 1000 nM with Lu1 [3] (Homo sapiens, Lu1). In the assay on MCF7 [10], the Inhibition came to 10%. This compound returned a T/C in the assay with P388 of 122%.

As for `CCCCCCCCCCCCC[C@@H]1CC(=O)C[C@]2(CCC3(C=CC(=O)C=C3)O2)O1`, the EC50 was 22100 nM in the assay on LNCaP [1] (Homo sapiens, LNCaP); 7500 nM in the assay on MCF7 [2] (Homo sapiens, MCF7); 30500 nM with Lu1 [3] (Homo sapiens, Lu1).

Turning to `CCCCCCCCCCCCCCC[C@@H](O)CC1(OC)CCC2(C=CC(=O)C=C2)O1` (stereo in doubt; 6), the EC50 in the assay on LNCaP [1] amounted to 700 nM; with MCF7 [2] it was 900 nM; with Lu1 [3] it was 900 nM.

`CCCCCCCCCCC[C@@H]1C[C@@H](O)C[C@]2(CCC3(C=CC(=O)C=C3)O2)O1` (relative stereo) [ACULEATIN F]: the EC50 was 700 nM in the assay on LNCaP [1] (Homo sapiens, LNCaP); 500 nM with MCF7 [2] (Homo sapiens, MCF7); 1000 nM in the assay with Lu1 [3] (Homo sapiens, Lu1).
